Assay results: ChEMBL document CHEMBL3045605, “Synthesis and anticancer evaluation of novel 3,5-diaryl-thiazolo[4,5-d]pyrimidin-2-one derivatives” (2013)

Key:
Format in all cases: functional
HCT-116 [1] = experiment: Anticancer activity against Homo sapiens (human) HCT116 cells by SRB assay
Summary of the method: (§1)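 NCI 60-line panel, five tenfold dilutions from 10−4 to 10−8 M, growth read by sulforhodamine B staining against untreated controls. From the dose–response per line: GI50 (molar concentration giving half growth inhibition), TGI (molar concentration giving total growth inhibition, cytostatic) and LC50 (molar concentration killing 50% of initial cells, cytotoxic).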

SK-MEL-28 = experiment: Anticancer activity against Homo sapiens (human) SK-MEL-28 cells assessed as cell growth at 10 uM by SRB assay; settings: read-out: Activity
Summary of the method: (§2)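 Single-dose screen in the NCI 60-human-tumour-cell-line panel (nine cancer types) at 10−5 M. Cell growth was estimated by sulforhodamine B protein staining and reported as percent growth of treated cells relative to untreated controls.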

MDA-MB-468 = experiment: Anticancer activity against Homo sapiens (human) MDA-MB-468 cells assessed as cell growth at 10 uM by SRB assay; settings: read-out: Activity; summary of the method: as §2
LOX IMVI [2] = experiment: Anticancer activity against Homo sapiens (human) LOXIMVI cells assessed as cell growth at 10 uM by SRB assay; settings: read-out: Activity
Summary of the method: (§3)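 NCI 60-cell human tumour panel (nine cancer types) screened at one concentration, 10−5 M. Cell growth estimated by sulforhodamine B protein staining and reported as percent growth of treated cells relative to untreated controls.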

U-251 = experiment: Anticancer activity against Homo sapiens (human) U251 cells assessed as cell growth at 10 uM by SRB assay; settings: read-out: Activity
Summary of the method: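 NCI 60-cell human tumour panel (leukemia, melanoma, lung, colon, CNS, breast, ovarian, prostate, renal lines) given a single 10−5 M dose. Growth is expressed as percent growth of treated cells relative to untreated controls, with cell growth/viability estimated by sulforhodamine B protein staining.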

OVCAR-5 = experiment: Anticancer activity against Homo sapiens (human) OVCAR5 cells by SRB assay; settings: read-out: pTGI (converted)
Summary of the method: (§4)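 Five-dose NCI 60-cell-line panel testing at tenfold dilutions from 10−4 to 10−8 M, with growth read by sulforhodamine B protein staining. For each cell line: GI50 is the molar concentration giving half growth inhibition; TGI is total growth inhibition (cytostatic); LC50 is the molar concentration killing 50% of the initial cells (cytotoxic).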

LOX IMVI [3] = experiment: Anticancer activity against Homo sapiens (human) LOXIMVI cells by SRB assay; summary of the method: as §1
HCT-116 [4] = experiment: Anticancer activity against Homo sapiens (human) HCT116 cells assessed as cell growth at 10 uM by SRB assay; settings: read-out: Activity; summary of the method: as §3
MCF7 = experiment: Anticancer activity against Homo sapiens (human) MCF7 cells by SRB assay; summary of the method: as §1
HCC 2998 = experiment: Anticancer activity against Homo sapiens (human) HCC2998 cells assessed as cell growth at 10 uM by SRB assay; settings: read-out: Activity; summary of the method: as §3
SF-539 [5] = experiment: Anticancer activity against Homo sapiens (human) SF539 cells assessed as cell growth at 10 uM by SRB assay; settings: read-out: Activity; summary of the method: as §2
Malme-3M = experiment: Anticancer activity against Homo sapiens (human) MALME-3M cells by SRB assay; summary of the method: as §1
M14 = experiment: Anticancer activity against Homo sapiens (human) M14 cells by SRB assay; summary of the method: as §1
OVCAR-3 [6] = experiment: Anticancer activity against Homo sapiens (human) OVCAR3 cells by SRB assay; summary of the method: as §4
OVCAR-3 [7] = experiment: Anticancer activity against Homo sapiens (human) OVCAR3 cells assessed as cell growth at 10 uM by SRB assay; settings: read-out: Activity; summary of the method: as §2
SK-MEL-5 [8] = experiment: Anticancer activity against Homo sapiens (human) SK-MEL-5 cells by SRB assay; summary of the method: as §4
SF-295 [9] = experiment: Anticancer activity against Homo sapiens (human) SF295 cells assessed as cell growth at 10 uM by SRB assay; settings: read-out: Activity; summary of the method: as §2
KM12 = experiment: Anticancer activity against Homo sapiens (human) KM12 cells assessed as cell growth at 10 uM by SRB assay; settings: read-out: Activity; summary of the method: as §3
[10] = Anticancer activity against Homo sapiens (human) RPMI8266 cells assessed as cell growth at 10 uM by SRB assay; settings: read-out: Activity; summary of the method: as §2
SF-295 [11] = experiment: Anticancer activity against Homo sapiens (human) SF295 cells by SRB assay; summary of the method: as §4
NCI-H23 = experiment: Anticancer activity against Homo sapiens (human) NCI-H23 cells assessed as cell growth at 10 uM by SRB assay; settings: read-out: Activity; summary of the method: as §2
[12] = Anticancer activity against Homo sapiens (human) NCI-322M cells by SRB assay; summary of the method: as §4
786-0 = experiment: Anticancer activity against Homo sapiens (human) 786-0 cells by SRB assay; summary of the method: as §1
MDA-MB-231 [13] = experiment: Anticancer activity against Homo sapiens (human) MDA-MB-231/ATCC cells by SRB assay; summary of the method: as §1
HL-60(TB) = experiment: Anticancer activity against Homo sapiens (human) HL-60(TB) cells assessed as cell growth at 10 uM by SRB assay; settings: read-out: Activity
Summary of the method: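 NCI 60-cell-line human tumour panel screen at a single 10−5 M concentration. Cell growth was estimated by sulforhodamine B protein staining. Results are given as percent growth of treated cells relative to untreated controls.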

SK-MEL-5 [14] = experiment: Anticancer activity against Homo sapiens (human) SK-MEL-5 cells assessed as cell growth at 10 uM by SRB assay; settings: read-out: Activity; summary of the method: as §2
HT-29 [15] = experiment: Anticancer activity against Homo sapiens (human) HT-29 cells by SRB assay; summary of the method: as §1
MDA-MB-231 [16] = experiment: Anticancer activity against Homo sapiens (human) MDA-MB-231/ATCC cells assessed as cell growth at 10 uM by SRB assay; settings: read-out: Activity; summary of the method: as §3
A498 = experiment: Anticancer activity against Homo sapiens (human) A498 cells by SRB assay; summary of the method: as §1
ACHN = experiment: Anticancer activity against Homo sapiens (human) ACHN cells by SRB assay; summary of the method: as §1
SF-539 [17] = experiment: Anticancer activity against Homo sapiens (human) SF539 cells by SRB assay; summary of the method: as §4
HT-29 [18] = experiment: Anticancer activity against Homo sapiens (human) HT-29 cells assessed as cell growth at 10 uM by SRB assay; settings: read-out: Activity; summary of the method: as §3
COLO 205 = experiment: Anticancer activity against Homo sapiens (human) COLO205 cells by SRB assay; summary of the method: as §1
Hs-578T = experiment: Anticancer activity against Homo sapiens (human) Hs 578T cells assessed as cell growth at 10 uM by SRB assay; settings: read-out: Activity; summary of the method: as §3
EKVX = experiment: Anticancer activity against Homo sapiens (human) EKVX cells by SRB assay; summary of the method: as §1
OVCAR-8 = experiment: Anticancer activity against Homo sapiens (human) OVCAR8 cells by SRB assay; summary of the method: as §4
SF-268 = experiment: Anticancer activity against Homo sapiens (human) SF268 cells by SRB assay; summary of the method: as §4
[19] = read-out: pLC50 (the source's name) (converted)

**Q.** With `O=c1sc2c(Cl)nc(-c3ccccc3)nc2n1-c1ccccc1` as the compound, how does the GI50 (HCT-116 [1]) read?
**A.** 2090 nM

**Q.** What about the CC50 (HCT-116 [1]; [19]) of the same compound?
**A.** 9.55 µM

**Q.** And the TGI (HCT-116 [1]; read-out: pTGI (converted))?
**A.** 4.47 µM

**Q.** And the growth at 10 µM (SK-MEL-28)?
**A.** 9%

**Q.** What about the growth at 10 µM (MDA-MB-468) of the same compound?
**A.** 20%

**Q.** And the growth at 10 µM (LOX IMVI [2])?
**A.** -44%

**Q.** What about the growth at 10 µM (U-251) of the same compound?
**A.** 20%

**Q.** What about the TGI (OVCAR-5) of the same compound?
**A.** 45.7 µM

**Q.** What about the GI50 (LOX IMVI [3]) of the same compound?
**A.** 2040 nM

**Q.** And the CC50 (LOX IMVI [3]; [19])?
**A.** 18.2 µM

**Q.** And the TGI (LOX IMVI [3]; read-out: pTGI (converted))?
**A.** 4.79 µM

**Q.** And the growth at 10 µM (HCT-116 [4])?
**A.** -53%

**Q.** What about the GI50 (MCF7) of the same compound?
**A.** 64.6 µM

**Q.** And the growth at 10 µM (HCC 2998)?
**A.** 90%

**Q.** What about the growth at 10 µM (SF-539 [5]) of the same compound?
**A.** 52%

**Q.** What about the GI50 (Malme-3M) of the same compound?
**A.** 14.8 µM

**Q.** What about the TGI (Malme-3M; read-out: pTGI (converted)) of the same compound?
**A.** 79.4 µM

**Q.** What about the GI50 (M14) of the same compound?
**A.** 3.8 µM

**Q.** What about the TGI (M14; read-out: pTGI (converted)) of the same compound?
**A.** 35.5 µM

**Q.** What about the GI50 (OVCAR-3 [6]) of the same compound?
**A.** 1780 nM

**Q.** What about the TGI (OVCAR-3 [6]; read-out: pTGI (converted)) of the same compound?
**A.** 79.4 µM

**Q.** And the growth at 10 µM (OVCAR-3 [7])?
**A.** -41%

**Q.** What about the GI50 (SK-MEL-5 [8]) of the same compound?
**A.** 15.5 µM

**Q.** And the growth at 10 µM (SF-295 [9])?
**A.** 92%

**Q.** And the growth at 10 µM (KM12)?
**A.** 81%

**Q.** And the growth at 10 µM [10]?
**A.** 75%

**Q.** And the GI50 (SF-295 [11])?
**A.** 57.5 µM

**Q.** And the growth at 10 µM (NCI-H23)?
**A.** 20%

**Q.** What about the GI50 [12] of the same compound?
**A.** 14.1 µM

**Q.** And the TGI ([12]; read-out: pTGI (converted))?
**A.** 58.9 µM

**Q.** And the GI50 (786-0)?
**A.** 7.08 µM

**Q.** And the TGI (786-0; read-out: pTGI (converted))?
**A.** 56.2 µM

**Q.** And the GI50 (MDA-MB-231 [13])?
**A.** 6.31 µM

**Q.** What about the growth at 10 µM (HL-60(TB)) of the same compound?
**A.** 38%

**Q.** What about the growth at 10 µM (SK-MEL-5 [14]) of the same compound?
**A.** 60%

**Q.** What about the GI50 (HT-29 [15]) of the same compound?
**A.** 3.89 µM

**Q.** And the TGI (HT-29 [15]; read-out: pTGI (converted))?
**A.** 19.1 µM

**Q.** And the growth at 10 µM (MDA-MB-231 [16])?
**A.** 37%

**Q.** And the GI50 (A498)?
**A.** 3.47 µM

**Q.** What about the GI50 (ACHN) of the same compound?
**A.** 6.92 µM

**Q.** And the GI50 (SF-539 [17])?
**A.** 11 µM

**Q.** What about the growth at 10 µM (HT-29 [18]) of the same compound?
**A.** 10%

**Q.** What about the GI50 (COLO 205) of the same compound?
**A.** 11.2 µM

**Q.** What about the growth at 10 µM (Hs-578T) of the same compound?
**A.** 12%

**Q.** And the GI50 (EKVX)?
**A.** 25.7 µM

**Q.** And the GI50 (OVCAR-8)?
**A.** 2040 nM

**Q.** What about the TGI (OVCAR-8; read-out: pTGI) of the same compound?
**A.** 43.7 µM

**Q.** What about the GI50 (SF-268) of the same compound?
**A.** 10.5 µM

**Q.** What about the TGI (SF-268; read-out: pTGI (converted)) of the same compound?
**A.** 38 µM
